The values below come from ChEMBL document CHEMBL4020837, “Identification of Eukaryotic Translation Elongation Factor 1-α 1 Gamendazole-Binding Site for Binding of 3-Hydroxy-4(1 H)-quinolinones as Novel Ligands with Anticancer Activity” (J Med Chem, 2018).

The target in assay [1] is T1, Elongation factor 1-alpha 1 (Homo sapiens) (UniProt P68104).
T1 sequence (whole entry): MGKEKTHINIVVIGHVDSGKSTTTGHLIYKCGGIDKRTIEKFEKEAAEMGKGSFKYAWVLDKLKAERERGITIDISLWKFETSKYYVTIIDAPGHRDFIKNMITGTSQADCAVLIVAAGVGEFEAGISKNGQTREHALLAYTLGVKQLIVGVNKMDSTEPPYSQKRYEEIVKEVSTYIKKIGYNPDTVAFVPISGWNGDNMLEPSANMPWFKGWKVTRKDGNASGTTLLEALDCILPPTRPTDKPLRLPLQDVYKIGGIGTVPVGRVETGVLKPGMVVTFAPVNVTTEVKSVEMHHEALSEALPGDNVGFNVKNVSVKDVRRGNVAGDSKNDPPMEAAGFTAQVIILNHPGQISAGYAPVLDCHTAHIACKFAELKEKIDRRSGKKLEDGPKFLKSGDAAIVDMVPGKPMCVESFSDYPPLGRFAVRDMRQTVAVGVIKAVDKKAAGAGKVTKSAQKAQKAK
The assay is described as follows: Binding affinity to recombinant human eEF1A1 expressed in HEK293 cells by ITC. Summed up:
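Isothermal titration calorimetry recorded the heat changes on titrating ligand into eEF1A1. Binding enthalpy and association constant (Ka) were derived from the titration profiles.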
A general note: Isothermal titration calorimetry measures the heat released or taken up as one component is titrated into another.

Assay [2] deals with A549. The assay is described as follows: Antiproliferative activity against human A549 cells after 72 hrs by MTT assay. Format: functional, cell-based. To be noted: A549, 72 h. In general terms: Formazan colour is commonly taken as a measure of viable cells.
Assay [3] has as its system U2OS. As to the kind of experiment: Antiproliferative activity against human U2OS cells after 72 hrs by MTT assay. Format: functional, cell-based.
The test system of assay [4] is CCRF-CEM. The assay is described as follows: Antiproliferative activity against human CCRF-CEM cells after 72 hrs by MTT assay. Format: functional, cell-based.
Assay [5] is described as follows: Antiproliferative activity against human CEM-DNR-bulk cells after 72 hrs by MTT assay. Format: functional, cell-based.
The test system of another assay is HCT-116. As to the kind of experiment: Antiproliferative activity against human HCT116 cells after 72 hrs by MTT assay. Format: functional, cell-based. To be noted: HCT-116, 72 h.
Assay [6] has as its system K562. The assay is described as follows: Antiproliferative activity against human K562 cells after 72 hrs by MTT assay. Format: functional, cell-based. To be noted: K562, 72 h.
Assay [7] deals with K562. The assay is described as follows: Antiproliferative activity against taxol resistant human K562 cells after 72 hrs by MTT assay. The assay is classed as functional, cell-based. To be noted: K562, 72 h.
Assay [8] deals with BJ. The assay is described as follows: Antiproliferative activity against human BJ cells after 72 hrs by MTT assay. Format: cell-based.
In assay [9] the test system is K562. As to the kind of experiment: Antiproliferative activity against taxol resistant human K562 cells by MTT assay. Format: functional, cell-based.
Assay [10] relates to CCRF-CEM. As to the kind of experiment: Antiproliferative activity against human CCRF-CEM cells by MTT assay. The assay is classed as functional, cell-based.
Assay [11] is described as follows: Antiproliferative activity against human CEM-DNR-bulk cells by MTT assay. The assay is classed as functional, cell-based.
In assay [12] the test system is U2OS. The assay is described as follows: Antiproliferative activity against human U2OS cells by MTT assay. Format: functional, cell-based.
The subject of assay [13] is K562. The assay is described as follows: Antiproliferative activity against human K562 cells by MTT assay. Format: functional, cell-based.
In assay [14] the test system is A549. The assay is described as follows: Antiproliferative activity against human A549 cells by MTT assay. Format: functional, cell-based.
The test system of assay [15] is BJ. The assay is described as follows: Antiproliferative activity against human BJ cells by MTT assay. The assay is classed as cell-based.
Assay [16] has as its target T1, Elongation factor 1-alpha 1 (Homo sapiens). As to the kind of experiment: Binding affinity to eEF1A1 in human CCRF-CEM cells after 30 mins by HPLC-MS based SDS-PAGE analysis. The assay is classed as cell-based. In short, it runs like this:
(§1)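 Biotinylated 3-HQ ligands (one linked via the quinolinone benzene ring, one via the 2-phenyl ring) were immobilized on streptavidin magnetic beads and incubated with total protein lysate from CCRF-CEM cells. Bound proteins were released, resolved by SDS-PAGE, and identified by mass spectrometry.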

For assay [17], the target named is Pyruvate kinase PKM (Homo sapiens) (UniProt P14618). As to the kind of experiment: Binding affinity to PKM2 in human CCRF-CEM cells after 30 mins by HPLC-MS based SDS-PAGE analysis. The assay is classed as cell-based. Summed up:
as §1

For assay [18], the target named is Actin, cytoplasmic 1 (Homo sapiens) (UniProt P60709). The assay is described as follows: Binding affinity to beta-actin in human CCRF-CEM cells after 30 mins by HPLC-MS based SDS-PAGE analysis. The assay is classed as cell-based. In short, it runs like this: as §1
Assay [19] concerns the target T1, Elongation factor 1-alpha 1 (Homo sapiens). The assay is described as follows: Binding affinity to eEF1A1 in human CCRF-CEM cells after 30 mins by Western blot method. The assay is classed as cell-based.
The target in assay [20] is Pyruvate kinase PKM (Homo sapiens) (UniProt P14618). As to the kind of experiment: Binding affinity to PKM2 in human CCRF-CEM cells after 30 mins by Western blot method. The assay is classed as cell-based. (In western blotting, separated proteins are transferred to a membrane and probed.)
Assay [21] addresses Actin, cytoplasmic 1 (Homo sapiens) (UniProt P60709). The assay is described as follows: Binding affinity to beta-actin in human CCRF-CEM cells after 30 mins by Western blot method. Format: cell-based.

Active and inactive are the calls of the source. The calls are words filed in the database; no cut-off is given here. Bounds are passed on as bounds.

Sequence of Pyruvate kinase PKM (Homo sapiens) (P14618 2-531 limits assumed): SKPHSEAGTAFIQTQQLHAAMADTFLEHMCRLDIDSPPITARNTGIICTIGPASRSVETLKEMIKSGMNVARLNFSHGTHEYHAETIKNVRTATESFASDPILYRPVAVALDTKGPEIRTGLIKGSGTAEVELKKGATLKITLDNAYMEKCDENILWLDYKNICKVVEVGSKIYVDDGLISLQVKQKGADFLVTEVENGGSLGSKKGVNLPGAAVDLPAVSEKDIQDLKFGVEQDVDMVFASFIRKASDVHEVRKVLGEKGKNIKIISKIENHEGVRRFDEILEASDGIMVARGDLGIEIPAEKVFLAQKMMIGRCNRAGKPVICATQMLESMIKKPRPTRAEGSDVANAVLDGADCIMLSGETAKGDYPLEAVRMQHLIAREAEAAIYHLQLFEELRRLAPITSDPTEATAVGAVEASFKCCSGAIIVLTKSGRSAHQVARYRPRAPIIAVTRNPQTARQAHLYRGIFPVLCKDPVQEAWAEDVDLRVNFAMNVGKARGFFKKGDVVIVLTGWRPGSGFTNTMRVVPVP

In general, IC50 refers to the concentration needed to halve the response being measured. High values mean lower potency, low ones higher potency. Consider `CCCCCNC(=O)c1ccc2c(=O)c(O)c(-c3ccc(N4CCCCC4)c(C(N)=O)c3)[nH]c2c1`, for which the Ka in assay [1] amounted to 5.3 ×10⁶ /M. In addition, the concentration for half-maximal inhibition (IC50) came to 1.89 µM in the assay on A549 [2]; 0.56 µM in the assay with U2OS [3]; 1.73 µM in the assay on CCRF-CEM [4]; 8.03 µM in assay [5]; 0.64 µM in the assay with HCT-116; 2.39 µM with K562 [6]. For the same molecule, the IC50 with K562 [7] worked out at 32.7 µM; with BJ [8], 10.2 µM.
In the case of `O=C(O)c1cc(-c2[nH]c3ccccc3c(=O)c2O)ccc1N1CCOCC1`, the Ka in assay [1] was found to be 1.03 ×10⁷ /M. Also, the IC50 with A549 [2] stood at 50 µM; with U2OS [3], 50 µM; in the assay with CCRF-CEM [4] it was 49.6 µM; in assay [5], 50 µM; with HCT-116 it was 50 µM; with K562 [6], 50 µM. Besides, the concentration for half-maximal inhibition (IC50) in the assay with K562 [7] and in the assay with BJ [8] was 50 µM in each case.
As for `O=C(O)/C=C/c1nn(Cc2ccc(Cl)cc2Cl)c2cc(C(F)(F)F)ccc12`, the Ka in assay [1] came out at 1.27 ×10⁷ /M.
As for `NC(=O)c1cc(-c2[nH]c3ccccc3c(=O)c2O)ccc1N1CCCCC1`, the Ka in assay [1] was 2.9 ×10⁶ /M. Moreover, the IC50 turned out to be 9.96 µM in the assay on A549 [2]; 26 µM with U2OS [3]; 3.34 µM with CCRF-CEM [4]; 21.4 µM in assay [5]; 4.46 µM in the assay on HCT-116; 7.1 µM in the assay on K562 [6]. The IC50 amounted to 6.41 µM with K562 [7] and 48.9 µM in the assay with BJ [8].
Regarding `CCN(CC)c1ccc(-c2[nH]c3ccccc3c(=O)c2O)cc1[N+](=O)[O-]`, the 50% inhibitory concentration (IC50) turned out to be 2.71 µM in the assay on K562 [9]; 1.72 µM in the assay on CCRF-CEM [10]; 6.75 µM in assay [11]; 8.57 µM in the assay on U2OS [12]; 0.75 µM in the assay with K562 [13]; 1.89 µM in the assay with A549 [14]. Moreover, in the assay on BJ [15], the half-maximal inhibitory concentration (IC50) was 9.73 µM.
In the case of `NC(=O)c1cc(-c2[nH]c3ccccc3c(=O)c2O)ccc1N1CCOCC1`, the Ka in [1] was found to be 6.8 ×10⁶ /M. The half-maximal inhibitory concentration (IC50) with A549 [2] was 44.4 µM; in the assay on U2OS [3], 50 µM; in the assay with CCRF-CEM [4] it was 16.2 µM; in [5] it was 50 µM; with HCT-116, 30.6 µM; with K562 [6], 50 µM. Moreover, the half-inhibitory concentration (IC50) with K562 [7] and in the assay with BJ [8] was 50 µM in each case.
As for `CCNc1ccc(-c2[nH]c3cc(C(=O)NCCOCCOC(=O)CCCC[C@@H]4SC[C@@H]5NC(=O)N[C@@H]54)ccc3c(=O)c2O)cc1[N+](=O)[O-]`, the outcome in assay [16], in [17], in [18], in [19], in [20] and in [21] was Active.
As to `CCNc1ccc(-c2[nH]c3ccccc3c(=O)c2O)cc1[N+](=O)[O-]`, the half-inhibitory concentration (IC50) in the assay with K562 [9] was 1.96 µM; in the assay on CCRF-CEM [10] it was 1.42 µM; in assay [11], 3.01 µM; in the assay on U2OS [12] it was 9.98 µM; in the assay on K562 [13], 0.66 µM; with A549 [14], 0.94 µM. Also, half-maximal inhibition with BJ [15] (IC50) required 9.39 µM.
On to `NC(=O)c1cc(-c2[nH]c3cc(C(=O)NCc4ccccc4)ccc3c(=O)c2O)ccc1N1CCCCC1`, for which the Ka in assay [1] was 1.81 ×10⁷ /M. Also, the IC50 in the assay on A549 [2] was 3.77 µM; in the assay on U2OS [3], 0.58 µM; with CCRF-CEM [4], 1.73 µM; in assay [5], over 50 µM; with HCT-116 it was 1.01 µM; in the assay with K562 [6], 8.3 µM. The IC50 in the assay with K562 [7] and in the assay on BJ [8] was over 50 µM in each case.
As to `O=c1c(O)c(-c2ccc(N3CCCCC3)c([N+](=O)[O-])c2)[nH]c2ccccc12`, the IC50 is 2.02 µM in the assay with K562 [9]; 1.55 µM in the assay on CCRF-CEM [10]; 3 µM in assay [11]; 7.51 µM in the assay with U2OS [12]; 0.75 µM with K562 [13]; 1.62 µM with A549 [14]. The same molecule displayed an IC50 in the assay on BJ [15] of 9.83 µM.
For the molecule `O=C(O)c1cc(-c2[nH]c3ccccc3c(=O)c2O)ccc1N1CCCCC1`, the Ka in assay [1] was 2.54 ×10⁶ /M. The IC50 in the assay on A549 [2] amounted to 50 µM; in the assay with U2OS [3], 50 µM; with CCRF-CEM [4], 49.6 µM; in assay [5], 50 µM; in the assay on HCT-116 it was 50 µM; in the assay with K562 [6], 50 µM. The IC50 in the assay on K562 [7] and in the assay with BJ [8] was 50 µM each time.
As for `O=c1c(O)c(-c2ccccc2)[nH]c2ccccc12`, in assay [1], the Ka entry is “inactive”. The IC50 is over 50 µM in the assay on A549 [2]; 47 µM in the assay with U2OS [3]; 26.7 µM with CCRF-CEM [4]; 22.5 µM in [5]; 44.2 µM in the assay with HCT-116; 48 µM in the assay on K562 [6]. The IC50 is 27.4 µM in the assay with K562 [7] and over 50 µM with BJ [8].
Turning to `O=C1N[C@H]2[C@H](CS[C@H]2CCCCC(=O)OCCOCCOCCOCCOCCOCCOCCOCCOCCOCCNc2ccc(-c3[nH]c4ccccc4c(=O)c3O)cc2[N+](=O)[O-])N1`, the outcome in assay [19], in assay [20] and in assay [21] was inactive.
